Test [1] has as its system Mus musculus. Nature of the test: Antinociceptive activity in Swiss mouse assessed as inhibition of acetic acid-induced abdominal constrictions at 100 umol/kg, po administered 40 mins before acetic acid challenge measured for 25 mins relative to control. The format is functional. Conditions: Abdomen. The procedure, abridged:
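Mice were dosed at 100 µmol/kg po in arabic gum (10 mL/kg), 40 min before 0.6% v/v acetic acid ip (0.1 mL/10 g). Writhes (abdominal contraction, pelvic rotation, hind-limb extension) were counted for 20 min starting 5 min post-injection. Results are expressed as % inhibition versus vehicle controls. Groups of 6 (control 10), ANOVA/Dunnett.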

In test [2] the test system is Mus musculus. Nature of the test: Analgesic activity against formalin-induced acute pain in Swiss mouse assessed as decrease of time spent in paw licking at 100 umol/kg, po administered 40 mins before formalin challenge measured for 0 to 5 mins. The format is functional, organism-based. The procedure, abridged: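 Male or female adult Swiss mice (20–30 g, 6–8 weeks), groups of 6, dosed orally in arabic gum vehicle (10 mL/kg) 40 min before 20 µL of 2.5% formalin (0.92% formaldehyde in saline) into ventral surface of right hind paw. Paw-licking time recorded 0–5 min (neurogenic phase) after injection; mean ± S.E.M. versus vehicle controls, ANOVA with Dunnett test.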

The test system of test [3] is Mus musculus. Nature of the test: Analgesic activity against formalin-induced acute pain in Swiss mouse assessed inhibition of nociception at 100 umol/kg, po administered 40 mins before formalin challenge measured for 15 to 30 mins relative to control. In kind it is functional. The procedure, abridged: (§1)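 Mice, 6 per group, received 20 µL of 2.5% formalin (0.92% formaldehyde in saline) into the ventral surface of the right hind paw. Dosing was 100 µmol/kg po in arabic gum vehicle (10 mL/kg), 40 min beforehand. Time spent licking the injected paw was recorded over 0–5 min (neurogenic phase) and 15–30 min (inflammatory phase). Data are mean ± S.E.M., ANOVA/Dunnett versus vehicle.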

The test system of test [4] is Mus musculus. Nature of the test: Analgesic activity in Swiss mouse assessed as increase in latency of paw licking at 100 umol/kg, po after 60 mins measured for 60 seconds by hot plate test (reference value: 4.9 +/- 0.5 seconds). The format is functional.
Test [5] concerns Mus musculus. Nature of the test: Analgesic activity in Swiss mouse assessed as increase in latency of paw licking at 100 umol/kg, po after 90 mins measured for 60 seconds by hot plate test (reference value: 5.9 +/- 0.8 seconds). In kind it is functional.
Test [6] has as its system Mus musculus. Nature of the test: Analgesic activity in Swiss mouse assessed as increase in latency of paw licking at 100 umol/kg, po after 120 mins measured for 60 seconds by hot plate test (reference value: 5.6 +/- 0.5 seconds). In kind it is functional.
Test [7] deals with Mus musculus. Nature of the test: Analgesic activity in Swiss mouse assessed as increase in latency of paw licking at 100 umol/kg, po after 150 mins measured for 60 seconds by hot plate test (reference value: 5.1 +/- 0.4 seconds). In kind it is functional.
The test system of test [8] is Mus musculus. Nature of the test: Antiedematogenic activity in Swiss mouse assessed as inhibition of capsaicin-induced ear edema at 100 umol/kg, po administered 40 mins before capsaicin challenge measured after 30 mins relative to control.
Test [9] deals with Mus musculus. Nature of the test: Antiedematogenic activity in Swiss mouse assessed as decrease of capsaicin-induced ear edema weight at 100 umol/kg, po administered 40 mins before capsaicin challenge measured after 30 mins relative to control. On the set-up: scale not given: the % may be the effect or the level left.
For test [10], the system named is Rattus norvegicus. Nature of the test: Antiinflammatory effect in complete Freund's adjuvant-induced Wistar rat arthritis model assessed as inhibition of paw edema at 100 umol/kg, po daily once administered on day 14 post adjuvant challenge measured on day 16 post adjuvant challenge. In kind it is functional, organism-based. The procedure, abridged:
(§2)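 Wistar rats (130–170 g) received 0.1 mL complete Freund's adjuvant into the right paw. On day 13, arthritic rats were grouped (n=6) with matched scores. Dosing was 100 µmol/kg po daily from day 14 to 21, with arabic gum vehicle (10 mL/kg) for controls. Paw volume was measured by […] on days 1 and 14–21. Data are mean ± S.E.M., ANOVA/Dunnett.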

Test [11] deals with Rattus norvegicus. Nature of the test: Antiinflammatory effect in complete Freund's adjuvant-induced Wistar rat arthritis model assessed as inhibition of paw edema at 100 umol/kg, po daily once administered on day 14 post adjuvant challenge measured on day 17 post adjuvant challenge. The format is functional, organism-based. The procedure, abridged: as §2
The subject of test [12] is Rattus norvegicus. Nature of the test: Antiinflammatory effect in complete Freund's adjuvant-induced Wistar rat arthritis model assessed as inhibition of paw edema at 100 umol/kg, po daily once administered on day 14 post adjuvant challenge measured on day 21 post adjuvant challenge. In kind it is functional, organism-based. The procedure, abridged: as §2
In test [13] the test system is Mus musculus. Nature of the test: Analgesic activity against formalin-induced acute pain in Swiss mouse assessed as decrease of time spent in paw licking at 100 umol/kg, po administered 40 mins before formalin challenge measured for 15 to 30 mins. The format is functional, organism-based. The procedure, abridged:
as §1

For test [14], the system named is Mus musculus. Nature of the test: Analgesic activity in Swiss mouse assessed as increase in latency of paw licking at 15 umol/kg, ip after 60 mins measured for 60 seconds by hot plate test (reference value: 4.9 +/- 0.5 seconds). The format is functional.
Test [15] concerns Mus musculus. Nature of the test: Analgesic activity in Swiss mouse assessed as increase in latency of paw licking at 15 umol/kg, ip after 90 mins measured for 60 seconds by hot plate test (reference value: 5.9 +/- 0.8 seconds). The format is functional.
Test [16] deals with Mus musculus. Nature of the test: Analgesic activity in Swiss mouse assessed as increase in latency of paw licking at 15 umol/kg, ip after 120 mins measured for 60 seconds by hot plate test (reference value: 5.6 +/- 0.5 seconds). In kind it is functional.
For test [17], the system named is Mus musculus. Nature of the test: Analgesic activity in Swiss mouse assessed as increase in latency of paw licking at 15 umol/kg, ip after 150 mins measured for 60 seconds by hot plate test (reference value: 5.1 +/- 0.4 seconds). The format is functional.

SMILES strings stand for the structures. Active and inactive are the calls of the source. The calls are words filed in the database; no cut-off is given here.

Turning to `O=C(N/N=C/c1ccccc1O)c1cnccn1`, the values for the inhibition in vivo at 100 µmol/kg in test [1], in test [3] and in [8] were 73.1%, 16.2% and 42%, respectively. In test [2], the outcome was Active. For the same compound, the Time stood at 4 s in test [4], 5.2 s in test [5], 6.4 s in test [6] and 5.2 s in [7]. Further, the Activity in test [9] is reported as 33.9%.

As for `O=C1CCC(N2C(=O)c3ccccc3C2=O)C(=O)N1` (stereo unspecified) [THALIDOMIDE], the inhibition in vivo at 100 µmol/kg came out at 73.3% in [1], 66.7% in test [3] and 25.2% in [8]. The Time turned out to be 4.8 s in test [4], 7.5 s in test [5], 6.8 s in test [6] and 5.9 s in test [7]. Moreover, the outcome in [10], in [11] and in [12] was Active. Also, the Activity in test [9] is 46.6%.

As to `COc1cc(/C=N/NC(=O)c2cnccn2)cc(OC)c1OC`, the inhibition in vivo at 100 µmol/kg stood at 97.1% in [1], 86% in [3] and 70% in test [8]. Moreover, the result in test [13], in test [10], in test [11] and in test [12] was Active. Also, the Time is on record as 4 s in [4], 4.8 s in test [5], 4.3 s in [6] and 5.3 s in [7]. The Activity in test [9] is recorded as 17.6%.

As for `CN1CC[C@]23c4c5ccc(O)c4O[C@H]2[C@@H](O)C=C[C@H]3[C@H]1C5` [MORPHINE], the Time is given as 12.8 s in [14], 10.3 s in test [15], 9.7 s in [16] and 9.7 s in test [17].

These data come from ChEMBL document CHEMBL1177683, “Synthesis and pharmacological evaluation of pyrazine N-acylhydrazone derivatives designed as novel analgesic and anti-inflammatory drug candidates” (2010).
